Laboratory results as given in article PMC4076525 (The Journal of General Physiology, 2014).

Assays:
59FeEnt transport = assay type: cell-based, Escherichia coli; conditions: for 59FeEnt transport rate compared with wild-type FepA: before fluoresceination; for Vmax fold lower after fluoresceination: 59FeEnt uptake
How it was run: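 Cultures were grown in LB with antibiotics, then in iron-deficient MOPS medium to 10^9 cells/ml. Cells were assayed before and after labeling with 5 µM fluorescein-5-maleimide (pH 6.5 phosphate/NaCl buffer, 5 min, 37°C, β-mercaptoethanol stop). Uptake was measured in MOPS medium with 0.4% glucose at 37°C in 10-ml volumes. KM and Vmax came from an enzyme-kinetics equation fit per sample.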

[1] = Fluorescence recovery after FeEnt quenching; assay type: cell-based, Escherichia coli; conditions: after FM modification
[2] = 59FeEnt binding by cells expressing FepA Cys substitution mutants; design: species or system Escherichia coli; conditions: read-out: Binding >FM Kd, after modification with FM
How it was run: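 Cells were grown overnight at 37°C in LB with streptomycin (100 µg/ml) and chloramphenicol (20 µg/ml). They were subcultured 1% into iron-deficient MOPS medium and grown 5.5–6 h to 10^9 cells/ml, then labeled with 5 µM fluorescein-5-maleimide at pH 6.5 for 5 min at 37°C. Reactions were stopped with 100 mM β-mercaptoethanol. Binding ran at 0°C in 10-ml volumes, and Kd and capacity came from a bound-versus-total fit.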

[3] = Extent of FeEnt-induced quenching of FM fluorescence in live cells; assay type: cell-based, Escherichia coli; conditions: 10 nM FeEnt, 2.5 × 10^7 cells/ml, FM-labeled mutants
How it was run: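 Hosts were tonB+ ΔfepA or ΔtonB ΔfepA E. coli expressing plasmid-borne Cys-substituted FepA, grown in iron-deficient MOPS medium to late log. 10^10 cells were labeled with 5 µM fluorescein-5-maleimide in 50 mM Na2HPO4, 0.9% NaCl, pH 6.5, for 5 min at 37°C. Labeling was quenched with β-mercaptoethanol, and cells were resuspended in PBS with 0.4% glucose. FeEnt was added to 2.5 × 10^7 cells in 3 ml, stirred at 2°C, with emission read at 520 nm.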

Row | Molecule | 59FeEnt transport rate compared with wild-type FepA (59FeEnt transport) | Increase of fluorescence recovery time compared with S271C-FM [1] [fold] | Vmax fold lower after fluoresceination (59FeEnt transport) | Quenching of FM emissions by FeEnt binding [3] | other results
1 | A383C (protein, UniProt P05825 23-746, looked up, variant A383C) Ferrienterobactin receptor: QEPTDTPVSHDDTIVVTAAEQNLQAPGVSTITADEIRKNPVARDVSKIIRTMPGVNLTGNSTSGQRGNNRQIDIRGMGPENTLILIDGKPVSSRNSVRQGWRGERDTRGDTSWVPPEMIERIEVLRGPAAARYGNGAAGGVVNIITKKGSGEWHGSWDAYFNAPEHKEEGATKRTNFSLTGPLGDEFSFRLYGNLDKTQADAWDINQGHQSARAGTYATTLPAGREGVINKDINGVVRWDFAPLQSLELEAGYSRQGNLYAGDTQNTNSDSYTRSKYGDETNRLYRQNYALTWNGGWDNGVTTSNWVQYEHTRNSRIPEGLAGGTEGKFNEKATQDFVDIDLDDVMLHSEVNLPIDFLVNQTLTLGTEWNQQRMKDLSSNTQCLTGTNTGGAIDGVSTTDRSPYSKAEIFSLFAENNMELTDSTIVTPGLRFDHHSIVGNNWSPALNISQGLGDDFTLKMGIARAYKAPSLYQTNPNYILYSKGQGCYASAGGCYLQGNDDLKAETSINKEIGLEFKRDGWLAGVTWFRNDYRNKIEAGYVAVGQNAVGTDLYQWDNVPKAVVEGLEGSLNVPVSETVMWTNNITYMLKSENKTTGDRLSIIPEYTLNSTLSWQAREDLSMQTTFTWYGKQQPKKYNYKGQPAVGPETKEISPYSIVGLSATWDVTKNVSLTGGVDNLFDKRLWRAGNAQTTGDLAGANYIAGAGAYTYNEPGRTWYMSVNTHF | about half that rate | 10 |  |  | 
2 | T550C (protein, UniProt P05825 23-746, looked up, variant T550C) Ferrienterobactin receptor: QEPTDTPVSHDDTIVVTAAEQNLQAPGVSTITADEIRKNPVARDVSKIIRTMPGVNLTGNSTSGQRGNNRQIDIRGMGPENTLILIDGKPVSSRNSVRQGWRGERDTRGDTSWVPPEMIERIEVLRGPAAARYGNGAAGGVVNIITKKGSGEWHGSWDAYFNAPEHKEEGATKRTNFSLTGPLGDEFSFRLYGNLDKTQADAWDINQGHQSARAGTYATTLPAGREGVINKDINGVVRWDFAPLQSLELEAGYSRQGNLYAGDTQNTNSDSYTRSKYGDETNRLYRQNYALTWNGGWDNGVTTSNWVQYEHTRNSRIPEGLAGGTEGKFNEKATQDFVDIDLDDVMLHSEVNLPIDFLVNQTLTLGTEWNQQRMKDLSSNTQALTGTNTGGAIDGVSTTDRSPYSKAEIFSLFAENNMELTDSTIVTPGLRFDHHSIVGNNWSPALNISQGLGDDFTLKMGIARAYKAPSLYQTNPNYILYSKGQGCYASAGGCYLQGNDDLKAETSINKEIGLEFKRDGWLAGVTWFRNDYRNKIEAGYVAVGQNAVGCDLYQWDNVPKAVVEGLEGSLNVPVSETVMWTNNITYMLKSENKTTGDRLSIIPEYTLNSTLSWQAREDLSMQTTFTWYGKQQPKKYNYKGQPAVGPETKEISPYSIVGLSATWDVTKNVSLTGGVDNLFDKRLWRAGNAQTTGDLAGANYIAGAGAYTYNEPGRTWYMSVNTHF |  | 10 |  |  | 
3 | S490C-FM: FepA S490C labeled with fluorescein-5-maleimide (FM) (conjugate, UniProt P05825 23-746, looked up, variant S490C, fluorescein-5-maleimide label) Ferrienterobactin receptor: QEPTDTPVSHDDTIVVTAAEQNLQAPGVSTITADEIRKNPVARDVSKIIRTMPGVNLTGNSTSGQRGNNRQIDIRGMGPENTLILIDGKPVSSRNSVRQGWRGERDTRGDTSWVPPEMIERIEVLRGPAAARYGNGAAGGVVNIITKKGSGEWHGSWDAYFNAPEHKEEGATKRTNFSLTGPLGDEFSFRLYGNLDKTQADAWDINQGHQSARAGTYATTLPAGREGVINKDINGVVRWDFAPLQSLELEAGYSRQGNLYAGDTQNTNSDSYTRSKYGDETNRLYRQNYALTWNGGWDNGVTTSNWVQYEHTRNSRIPEGLAGGTEGKFNEKATQDFVDIDLDDVMLHSEVNLPIDFLVNQTLTLGTEWNQQRMKDLSSNTQALTGTNTGGAIDGVSTTDRSPYSKAEIFSLFAENNMELTDSTIVTPGLRFDHHSIVGNNWSPALNISQGLGDDFTLKMGIARAYKAPSLYQTNPNYILYSKGQGCYACAGGCYLQGNDDLKAETSINKEIGLEFKRDGWLAGVTWFRNDYRNKIEAGYVAVGQNAVGTDLYQWDNVPKAVVEGLEGSLNVPVSETVMWTNNITYMLKSENKTTGDRLSIIPEYTLNSTLSWQAREDLSMQTTFTWYGKQQPKKYNYKGQPAVGPETKEISPYSIVGLSATWDVTKNVSLTGGVDNLFDKRLWRAGNAQTTGDLAGANYIAGAGAYTYNEPGRTWYMSVNTHF |  |  | 3–10 fold | 30% | Kd [2]: 90 nM; Km (59FeEnt transport; read-out: Transport >FM KM, 59FeEnt, 37°C, after modification with FM): 0.057 µM
4 | A698C (protein, UniProt P05825 23-746, looked up, variant A698C) Ferrienterobactin receptor: QEPTDTPVSHDDTIVVTAAEQNLQAPGVSTITADEIRKNPVARDVSKIIRTMPGVNLTGNSTSGQRGNNRQIDIRGMGPENTLILIDGKPVSSRNSVRQGWRGERDTRGDTSWVPPEMIERIEVLRGPAAARYGNGAAGGVVNIITKKGSGEWHGSWDAYFNAPEHKEEGATKRTNFSLTGPLGDEFSFRLYGNLDKTQADAWDINQGHQSARAGTYATTLPAGREGVINKDINGVVRWDFAPLQSLELEAGYSRQGNLYAGDTQNTNSDSYTRSKYGDETNRLYRQNYALTWNGGWDNGVTTSNWVQYEHTRNSRIPEGLAGGTEGKFNEKATQDFVDIDLDDVMLHSEVNLPIDFLVNQTLTLGTEWNQQRMKDLSSNTQALTGTNTGGAIDGVSTTDRSPYSKAEIFSLFAENNMELTDSTIVTPGLRFDHHSIVGNNWSPALNISQGLGDDFTLKMGIARAYKAPSLYQTNPNYILYSKGQGCYASAGGCYLQGNDDLKAETSINKEIGLEFKRDGWLAGVTWFRNDYRNKIEAGYVAVGQNAVGTDLYQWDNVPKAVVEGLEGSLNVPVSETVMWTNNITYMLKSENKTTGDRLSIIPEYTLNSTLSWQAREDLSMQTTFTWYGKQQPKKYNYKGQPAVGPETKEISPYSIVGLSATWDVTKNVSLTGGVDNLFDKRLWRAGNAQTTGDLAGCNYIAGAGAYTYNEPGRTWYMSVNTHF |  |  |  | > 60% | 
5 | A322C-FM: FepA A322C labeled with fluorescein-5-maleimide (FM) (conjugate, UniProt P05825 23-746, looked up, variant A322C, fluorescein-5-maleimide label) Ferrienterobactin receptor: QEPTDTPVSHDDTIVVTAAEQNLQAPGVSTITADEIRKNPVARDVSKIIRTMPGVNLTGNSTSGQRGNNRQIDIRGMGPENTLILIDGKPVSSRNSVRQGWRGERDTRGDTSWVPPEMIERIEVLRGPAAARYGNGAAGGVVNIITKKGSGEWHGSWDAYFNAPEHKEEGATKRTNFSLTGPLGDEFSFRLYGNLDKTQADAWDINQGHQSARAGTYATTLPAGREGVINKDINGVVRWDFAPLQSLELEAGYSRQGNLYAGDTQNTNSDSYTRSKYGDETNRLYRQNYALTWNGGWDNGVTTSNWVQYEHTRNSRIPEGLCGGTEGKFNEKATQDFVDIDLDDVMLHSEVNLPIDFLVNQTLTLGTEWNQQRMKDLSSNTQALTGTNTGGAIDGVSTTDRSPYSKAEIFSLFAENNMELTDSTIVTPGLRFDHHSIVGNNWSPALNISQGLGDDFTLKMGIARAYKAPSLYQTNPNYILYSKGQGCYASAGGCYLQGNDDLKAETSINKEIGLEFKRDGWLAGVTWFRNDYRNKIEAGYVAVGQNAVGTDLYQWDNVPKAVVEGLEGSLNVPVSETVMWTNNITYMLKSENKTTGDRLSIIPEYTLNSTLSWQAREDLSMQTTFTWYGKQQPKKYNYKGQPAVGPETKEISPYSIVGLSATWDVTKNVSLTGGVDNLFDKRLWRAGNAQTTGDLAGANYIAGAGAYTYNEPGRTWYMSVNTHF |  |  | 3–10 fold | similarly quenched | 
6 | S490C (protein, UniProt P05825 23-746, looked up, variant S490C) Ferrienterobactin receptor: QEPTDTPVSHDDTIVVTAAEQNLQAPGVSTITADEIRKNPVARDVSKIIRTMPGVNLTGNSTSGQRGNNRQIDIRGMGPENTLILIDGKPVSSRNSVRQGWRGERDTRGDTSWVPPEMIERIEVLRGPAAARYGNGAAGGVVNIITKKGSGEWHGSWDAYFNAPEHKEEGATKRTNFSLTGPLGDEFSFRLYGNLDKTQADAWDINQGHQSARAGTYATTLPAGREGVINKDINGVVRWDFAPLQSLELEAGYSRQGNLYAGDTQNTNSDSYTRSKYGDETNRLYRQNYALTWNGGWDNGVTTSNWVQYEHTRNSRIPEGLAGGTEGKFNEKATQDFVDIDLDDVMLHSEVNLPIDFLVNQTLTLGTEWNQQRMKDLSSNTQALTGTNTGGAIDGVSTTDRSPYSKAEIFSLFAENNMELTDSTIVTPGLRFDHHSIVGNNWSPALNISQGLGDDFTLKMGIARAYKAPSLYQTNPNYILYSKGQGCYACAGGCYLQGNDDLKAETSINKEIGLEFKRDGWLAGVTWFRNDYRNKIEAGYVAVGQNAVGTDLYQWDNVPKAVVEGLEGSLNVPVSETVMWTNNITYMLKSENKTTGDRLSIIPEYTLNSTLSWQAREDLSMQTTFTWYGKQQPKKYNYKGQPAVGPETKEISPYSIVGLSATWDVTKNVSLTGGVDNLFDKRLWRAGNAQTTGDLAGANYIAGAGAYTYNEPGRTWYMSVNTHF | about half that rate | 10 |  |  | 
